Source: PubChem
Shown are actives, neighbours in structure and some others; about 3.9% of the full set was active somewhere.
TAAR1 antag: antagonists of human TAAR1; inhibition, % at 3 µM; hit rate 1.5% among 360,000; CHO RD-HGA16 TAAR1, Fluo-8 calcium fluorescence, antagonist; Q96RJ0;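 active = inhibition above a per-plate cutoff, the mean inhibition of test compounds on that plate plus 3 SD, cut at about 49% in these data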;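 note: 0% = DMSO plus EC80 beta-PEA response and 100% = DMSO alone without agonist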
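Test system: RD-HGA16 CHO cells with stable hTAAR1 and Gα16 / Probe or stimulus: EC80 β-phenethylamine stimulus / Times: seeding 17-24 h prior, 75-min 37 °C, 30-min RT dye loading / Detection: Fluo-8 calcium-sensitive fluorescence / Read-out basis: % inhibition scaled between DMSO and EC80 PEA controls / Repeats: singlicate, one well per test compound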
OX1R antag-1: human HCRTR1 antagonism. O43613. CHO/OX1R cells, Fluo-8 calcium fluorescence, orexin A. inhibition, % at 5 µM. hit rate 0.43% among 330,000. AID 434989;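 active = inhibition above its plate's threshold, mean inhibition of all tested compounds on the plate plus 3 SD, cut at about 37% in these data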;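 note: 0% = orexin A challenge wells and 100% = SB-334867-A antagonist wells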
Target sequence (O43613 whole entry, looked up): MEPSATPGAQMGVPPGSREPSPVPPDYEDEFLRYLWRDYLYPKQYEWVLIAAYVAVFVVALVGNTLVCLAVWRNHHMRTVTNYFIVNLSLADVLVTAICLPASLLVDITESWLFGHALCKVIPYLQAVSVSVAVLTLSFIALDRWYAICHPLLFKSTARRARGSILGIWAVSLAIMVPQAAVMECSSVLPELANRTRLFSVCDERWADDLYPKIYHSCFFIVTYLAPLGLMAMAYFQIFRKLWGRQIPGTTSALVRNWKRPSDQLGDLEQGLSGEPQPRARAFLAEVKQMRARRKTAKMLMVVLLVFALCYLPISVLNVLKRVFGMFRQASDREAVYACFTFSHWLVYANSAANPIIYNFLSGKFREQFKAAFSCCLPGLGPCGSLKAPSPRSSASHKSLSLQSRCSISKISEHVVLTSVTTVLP
CHO parental Ca: counter-screen for OX1R antagonists: effect in parental CHO cells; inhibition, % at 5.6 µM; hit rate 0.63% among 330,000; AID 463079; parental CHO-K1, ATP-induced calcium, Fluo-8 fluorescence;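 active = inhibition above that plate's mean sample inhibition plus 3 SD, cut at about 26% in these data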;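 note: 0% = ATP-challenged DMSO wells and 100% = DMSO wells without ATP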
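Test system: untransfected parental CHO cell line. Compound: one dose, 5.6 µM nominal. Detection: intracellular calcium via Fluo-8 no-wash fluorescent dye. Measure: % inhibition. Benchmarks: ATP-challenged DMSO wells low, unchallenged DMSO wells high.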
OX1R antag-2: OX1R (human) antagonism | OX1R-expressing cells, FRET antagonist read-out | inhibition, % at 6.6 µM | hit rate 1.8% among 330,000 | AID 485270; in the data active = inhibition mostly above about 38%, no sharp cut-off; inactive = mostly below about 40%;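 note: 0% = agonist challenge alone and 100% = reference antagonist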
TAAR1 agonist: agonists of human TAAR1; Q96RJ0; hit rate 0.99% among 360,000; CHO RD-HGA16 TAAR1, Fluo-8 calcium fluorescence; vehicle wells 0%, saturating PEA agonist 100%; activation, % at 3 µM;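 active = activation above the mean activation of all test compounds in the run plus 3 SD, cut at about 38% in these data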
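Test system: RD-HGA16 (CHO) cells co-expressing Gα16 and hTAAR1 | Doses: Single dose, 3 µM | Schedule: 17-24 h seeding, 75 min 37 °C dye, 30 min RT | Evaluation: % activation from peak over basal fluorescence ratio, DMSO-to-PEA scaled | Technique: Kinetic Fluo-8 calcium fluorescence | Benchmarks: Low control DMSO, high control PEA (EC100)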
TAAR1 nonsel count: nonselective antagonism, TAAR1 counter-screen. shares compounds with TAAR1 antag. counterscreen cell line, calcium fluorescence, antagonist mode. inhibition, % at 3 µM. hit rate 77% among 2,400. AID 651780; in the data active = inhibition above about 22%;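 note: CHO-Ga16 host cells stimulated with ATP at an EC80 level; 0% = agonist EC80 plus vehicle and 100% = vehicle without agonist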
TAAR1 ant conf: human TAAR1 antagonism, confirmed; shares compounds with TAAR1 antag; TAAR1-expressing cells, fluorescence antagonist read-out; inhibition, % at 3 µM; hit rate 40% among 2,400; AID 651785; in the data active = inhibition above about 49%;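 note: CHO-Ga16 host cells challenged with agonist PEA near its EC80; 0% = agonist at EC80 plus vehicle and 100% = vehicle with no agonist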
Ga16 ag counter: nonselective Ga16 agonist in TAAR1 antagonist counter-screen; shares compounds with TAAR1 antag; Ga16-expressing cells, calcium fluorescence, agonist counterscreen; activation, % at 3 µM; hit rate 18% among 2,400; AID 651953; in the data active = activation above about 12%;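 note: 0% = vehicle wells and 100% = saturating stimulus response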
TAAR1 ag count: counter-screen for human TAAR1 antagonists: TAAR1 agonists; shares compounds with TAAR1 antag; hTAAR1 cell line, fluorescence activation, agonist mode; activation, % at 3 µM; hit rate 2% among 2,400; AID 651955; in the data active = activation above about 37%;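 note: CHO cells stably expressing TAAR1 with calcium dye readout; 0% = DMSO vehicle and 100% = full agonist response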
Numbers without * were called inactive; x = not tested or not shown.

SMILES	TAAR1 antag	OX1R antag-1	CHO parental Ca	OX1R antag-2	TAAR1 agonist	TAAR1 nonsel count	TAAR1 ant conf	Ga16 ag counter	TAAR1 ag count
CCC(C)n1c(=N)c(C#N)cc2c(=O)n3cc(C)ccc3nc21 (stereo unspecified)	21	-10	6	9	0	x	x	x	x
O=C1CCc2ccc(OCCCCN3CCN(c4cccc(Cl)c4Cl)CC3)cc2N1	63*	-27	-6	13	12	46*	48	16*	31
O=C(CC1C(=O)NCCN1Cc1c(F)cccc1Cl)NCc1ccccc1 (stereo unspecified)	6	-19	-18	19	0	x	x	x	x
O=C(CCN1C(=O)CSc2ccccc21)Nc1ccc(C(F)(F)F)cc1	62*	25	-25	6	5	19	43	10	18
O=C(Nc1c(F)cccc1F)c1cnc(N2CCN(c3ccccn3)CC2)c2ccccc12	63*	-27	-15	26	14	35*	60*	7	5
NC(=S)N/N=C/c1ccc2cccc(OCc3ccccc3)c2n1	29	-13	-12	21	5	x	x	x	x
COc1cc(NC(=O)COc2ccc([N+](=O)[O-])cc2)ccc1NC(=O)c1ccco1	-3	x	x	x	2	x	x	x	x
O=C(NCCN1CCOCC1)c1ccccc1N1C(=O)[C@@H]2Cc3c([nH]c4ccccc34)C(c3ccc(F)cc3)N2C1=O (stereo partly specified)	50*	-33	-24	10	12	13	22	3	7
O=C1C(=C(c2ccccc2)N2CCOCC2)Cc2ccccc21	-7	x	x	x	2	x	x	x	x
CC1CCCN(C2=C(NS(=O)(=O)c3ccc(Br)cc3)C(=O)c3ccccc3C2=O)C1 (stereo unspecified)	-29	-32	-8	41	29	x	x	x	x
CN(C)S(=O)(=O)N1CCC(Oc2cccc(C(=O)NCCC3=CCCCC3)c2)CC1	81*	-7	1	37	13	43*	60*	13*	8
NC(=O)c1ccc(N2CCN(c3ccccc3O)CC2)c([N+](=O)[O-])c1	1	1	8	30	11	x	x	x	x
Cc1ccccc1NC(=O)CCN1CCCC1	-25	-17	-1	-4	6	x	x	x	x
N=c1c2c(ncn1Cc1ccco1)Oc1c(ccc3ccccc13)C2c1ccccc1 (stereo unspecified)	58*	-29	-20	21	0	14	14	6	35
COC(=O)c1cc2c(c3c4cc(F)ccc4n(S(=O)(=O)c4ccc(C)cc4)c13)C(=O)N(Cc1ccccc1)C2	-34	x	x	x	-1	x	x	x	x
COc1cccc(NC(=O)C2CCN(C(=O)[C@@H]3Cc4ccccc4CN3C(=O)OC(C)(C)C)CC2)c1	53*	-15	-15	5	15	24*	44	10	15
CCN=c1sc(C(=O)NCCc2ccccc2)cc(=O)n1CC	55*	-16	-14	20	26	31*	53*	11	25
COc1ccccc1NC(=O)c1oc2ccccc2c1NC(=O)c1ccco1	23	-19	-25	8	6	x	x	x	x
Cc1cc(C(=O)CSc2ccc(Cl)cc2)cc(C)c1OC(=S)N(C)C	63*	-23	-1	36	5	19	37	1	1
COc1cccc(OC)c1OCCOc1ccc(C(=O)c2ccccc2)cc1	52*	-17	-23	15	8	31*	59*	7	5
COc1ccc(-c2cc(C)no2)cc1S(=O)(=O)N1CCOc2ccccc21	-10	0	-13	17	-1	x	x	x	x
Cc1nc2ccccn2c1C(=O)N/N=C/c1cc(C)n(-c2ccc(Cl)cc2)c1C	16	-22	-21	14	8	x	x	x	x
O=C(c1ccccc1)c1ccc2nc(-c3ccc(NC(=O)c4ccccc4F)cc3)[nH]c2c1	59*	1	-7	36	21	29*	59*	9	7
COc1ccc(S(=O)(=O)Nc2c(NC3CCCCC3)c3ccccc3oc2=O)cc1OC	51*	-9	-22	14	13	12	32	8	13
COc1nc(N/N=C/c2ccc(-c3ccccc3[N+](=O)[O-])o2)nc(N2CCOCC2)n1	64*	-14	-7	30	16	21	39	12*	11
SMILES	TAAR1 antag	OX1R antag-1	CHO parental Ca	OX1R antag-2	TAAR1 agonist	TAAR1 nonsel count	TAAR1 ant conf	Ga16 ag counter	TAAR1 ag count
CCOC(=O)Cc1csc(NC(=O)CN2CCCCC2)n1	-11	-5	6	0	1	x	x	x	x
COc1ccc(C2=Nc3ccccc3NC(=O)C2N(Cc2ccc(F)cc2)C(=O)c2ccco2)cc1 (stereo unspecified)	8	x	x	x	1	x	x	x	x
Cc1cccc(N(C)S(=O)(=O)c2c[nH]c3ccc([N+](=O)[O-])cc23)c1	57*	-3	5	16	4	32*	43	5	1
Cc1ccc(C(=O)Nc2ccc3ccccc3n2)cc1	-28	-27	-9	21	10	x	x	x	x
Fc1ccc2cnc(-c3ccccc3)c(-c3ccc(C(F)(F)F)cc3)c2c1	63*	-14	-40	-1	0	9	37	4	-1
C=Cc1ccc(Cn2c(C)c(C(=O)NCCC#N)sc2=O)cc1	-9	x	x	x	2	x	x	x	x
CCCn1c(=O)c(C(=O)NNC(=O)c2ccccc2[N+](=O)[O-])c(O)c2ccccc21	-26	-3	-13	7	1	x	x	x	x
Cc1ccc(/C=C(\NC(=O)c2ccc(C)cc2)C(=O)NCCCn2ccnc2)cc1	-1	-15	-9	10	12	x	x	x	x
Nc1nonc1-n1nnc(C(=O)N/N=C/c2cccnc2)c1-c1ccccc1	-22	-9	-16	1	15	x	x	x	x
CCCN1C(=O)c2cc(C(=O)Nc3ccccc3OC)ccc2C1Nc1ccccc1OC (stereo unspecified)	60*	-7	-6	-2	8	29*	43	5	4
Cc1cc(Br)ccc1SCC(=O)OCC(=O)Nc1ncc(C(F)(F)F)cc1Cl	-1	-5	4	21	0	x	x	x	x
O=C(CSc1nnc2c(n1)[nH]c1ccccc12)Nc1cccc(S(=O)(=O)N2CCOCC2)c1	70*	-10	1	10	12	43*	52*	9	10
O=C(Cc1c[nH]c2ccccc12)Nc1ccc(Nc2cccnc2)c(-c2cc(F)cc(F)c2)c1	89*	x	x	x	18	36*	57*	14*	15
c1coc(-c2nc3c4ccccc4ccn3c2Cc2ccsc2)c1	-12	x	x	x	0	x	x	x	x
